Experimental data from ChEMBL document CHEMBL1156077, “Piperazinyl-glutamate-pyrimidines as potent P2Y12 antagonists for inhibition of platelet aggregation” (Bioorg Med Chem Lett, 2009).
Activity calls are given as the source filed them. No cut-off for these calls is given here.

Tests used:
[1] = Selectivity for human P2Y12 receptor over P2Y1
[2] = target: T1, P2Y purinoceptor 12 (Homo sapiens, UniProt Q9H244); assay: Binding affinity at human recombinant P2Y12 receptor expressed in CHO cells by radioligand binding assay; type: cell-based
Outline: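 Washed membranes from CHO cells transfected with synthetic human P2Y12 gene. Compounds as 7-point threefold dilutions, triplicate, 1 h at room temperature. Nonspecific binding defined with 300 nM 2-MeSADP. Filtered, washed with ice-cold Tris pH 7.4. Single-site fit; IC50 converted to Ki by Cheng–Prusoff, geometric mean of n≥2.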

[3] = Selectivity for human P2Y12 receptor over P2Y13
[4] = target: T1, P2Y purinoceptor 12; assay: Binding affinity at human recombinant P2Y12 receptor expressed in CHO cells by radioligand binding assay in presence of 0.4% human serum albumin; type: cell-based
Outline: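 Membranes from CHO cells transfected with a synthetic human P2Y12 gene, with 0.4% human serum albumin added to the binding buffer (50 mM Tris, 100 mM NaCl, 1 mM EDTA). Seven-point threefold dilutions were run in triplicate, 1 h at room temperature, then filtered. Ki from IC50 by Cheng-Prusoff.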

[5] = target: CYP2D6 (Homo sapiens, UniProt P10635); assay: Inhibition of CYP2D6 at 3 uM after 30 mins; type: ADME
Outline: (§1)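 Each CYP isoform assayed separately at a single 3 µM compound concentration in duplicate, with at least one isoform-specific positive control inhibitor. Incubation 30 min at 37 °C; end-point measurement gives percent inhibition.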

[6] = target: T1, P2Y purinoceptor 12; assay: Ratio of compound IC50 to thienopyrimidine IC50 for P2Y12 receptor in human platelet rich plasma assessed as inhibition of ADP-induced platelet aggregation by light transmission aggregometry
Outline: (§2)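 Human platelet-rich plasma was pre-incubated 5 min at 37 °C with compound across seven concentrations (10 down to 0.156). Aggregation was started with ADP (20, final) and followed by light transmission at 626 nm for 15 min at 37 °C. Duplicate concentration-response data were read at the 15-min end-point. IC50 was divided by the IC50 of the thienopyrimidine reference run on the same plate.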

[7] = target: CYP3A4 (Homo sapiens, UniProt P08684); assay: Inhibition of CYP3A4 at 3 uM after 30 mins; type: ADME; outline: as §1
[8] = target: hERG (KCNH2) (Homo sapiens, UniProt Q12809); assay: Displacement of Cy3B-tagged N-desmethyl dofetilide from human ERG expressed in HEK cells at 10 uM after 120 mins; type: cell-based, HEK293; settings: HEK cells that express human ERG, probe Cy3B-tagged N-desmethyl dofetilide
Outline: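 Fluorescence polarization competition assay with HEK-hERG membrane homogenates and Cy3B-tagged N-desmethyl dofetilide tracer. Compound tested at a single 10 µM concentration, 120 min incubation, end-point read for percent inhibition.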

[9] = Clearance in Sprague-Dawley rat at 2 mg/kg, iv and 5 mg/kg, po; type: ADME, organism-based; settings: in vivo
[10] = target: T2, CYP1A2 (Homo sapiens, UniProt P05177); assay: Inhibition of CYP1A2 at 3 uM after 30 mins; type: ADME; outline: as §1
T2 sequence (P05177 whole entry): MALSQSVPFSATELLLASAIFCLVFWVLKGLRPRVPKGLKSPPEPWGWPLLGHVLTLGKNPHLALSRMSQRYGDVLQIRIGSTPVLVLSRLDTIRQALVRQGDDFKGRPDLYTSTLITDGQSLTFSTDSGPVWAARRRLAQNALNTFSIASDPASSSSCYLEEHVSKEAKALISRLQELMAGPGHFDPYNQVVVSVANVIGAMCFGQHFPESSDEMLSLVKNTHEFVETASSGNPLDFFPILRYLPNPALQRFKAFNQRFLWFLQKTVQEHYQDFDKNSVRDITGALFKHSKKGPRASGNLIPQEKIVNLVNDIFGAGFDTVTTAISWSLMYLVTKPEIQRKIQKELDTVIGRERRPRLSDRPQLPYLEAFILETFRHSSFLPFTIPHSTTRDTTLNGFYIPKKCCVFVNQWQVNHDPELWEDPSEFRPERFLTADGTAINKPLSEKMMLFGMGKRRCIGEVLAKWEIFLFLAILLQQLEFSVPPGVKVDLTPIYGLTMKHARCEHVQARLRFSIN

[11] = Effective half life in Sprague-Dawley rat at 2 mg/kg, iv and 5 mg/kg, po; type: ADME, organism-based; settings: in vivo
[12] = target: T1, P2Y purinoceptor 12; assay: Ratio of compound IC50 to AZD-6140 IC50 for P2Y12 receptor in human platelet rich plasma assessed as inhibition of ADP-induced platelet aggregation by light transmission aggregometry
Outline: as §2, with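 “AZD-6140” for “the thienopyrimidine reference”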

[13] = test system: Liver microsomes; assay: Metabolic stability in human liver microsomes assessed as compound remaining; type: ADME, Microsome
Outline: (§3)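 Compounds incubated 30 min with human or rat liver microsomes; percent of parent compound remaining measured.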

[14] = test system: Liver microsomes; assay: Metabolic stability in rat liver microsomes assessed as compound remaining; type: ADME, Microsome; outline: as §3
[15] = Volume of distribution at steady state in Sprague-Dawley rat at 2 mg/kg, iv and 5 mg/kg, po; type: ADME, organism-based; settings: in vivo, read-out: Vdss
[16] = target: CYP2C9 (Homo sapiens, UniProt P11712); assay: Inhibition of CYP2C9 at 3 uM after 30 mins; type: ADME; outline: as §1
[17] = Oral bioavailability in Sprague-Dawley rat at 5 mg/kg; type: ADME, organism-based; settings: in vivo

hERG (KCNH2), sequence (Q12809 whole entry): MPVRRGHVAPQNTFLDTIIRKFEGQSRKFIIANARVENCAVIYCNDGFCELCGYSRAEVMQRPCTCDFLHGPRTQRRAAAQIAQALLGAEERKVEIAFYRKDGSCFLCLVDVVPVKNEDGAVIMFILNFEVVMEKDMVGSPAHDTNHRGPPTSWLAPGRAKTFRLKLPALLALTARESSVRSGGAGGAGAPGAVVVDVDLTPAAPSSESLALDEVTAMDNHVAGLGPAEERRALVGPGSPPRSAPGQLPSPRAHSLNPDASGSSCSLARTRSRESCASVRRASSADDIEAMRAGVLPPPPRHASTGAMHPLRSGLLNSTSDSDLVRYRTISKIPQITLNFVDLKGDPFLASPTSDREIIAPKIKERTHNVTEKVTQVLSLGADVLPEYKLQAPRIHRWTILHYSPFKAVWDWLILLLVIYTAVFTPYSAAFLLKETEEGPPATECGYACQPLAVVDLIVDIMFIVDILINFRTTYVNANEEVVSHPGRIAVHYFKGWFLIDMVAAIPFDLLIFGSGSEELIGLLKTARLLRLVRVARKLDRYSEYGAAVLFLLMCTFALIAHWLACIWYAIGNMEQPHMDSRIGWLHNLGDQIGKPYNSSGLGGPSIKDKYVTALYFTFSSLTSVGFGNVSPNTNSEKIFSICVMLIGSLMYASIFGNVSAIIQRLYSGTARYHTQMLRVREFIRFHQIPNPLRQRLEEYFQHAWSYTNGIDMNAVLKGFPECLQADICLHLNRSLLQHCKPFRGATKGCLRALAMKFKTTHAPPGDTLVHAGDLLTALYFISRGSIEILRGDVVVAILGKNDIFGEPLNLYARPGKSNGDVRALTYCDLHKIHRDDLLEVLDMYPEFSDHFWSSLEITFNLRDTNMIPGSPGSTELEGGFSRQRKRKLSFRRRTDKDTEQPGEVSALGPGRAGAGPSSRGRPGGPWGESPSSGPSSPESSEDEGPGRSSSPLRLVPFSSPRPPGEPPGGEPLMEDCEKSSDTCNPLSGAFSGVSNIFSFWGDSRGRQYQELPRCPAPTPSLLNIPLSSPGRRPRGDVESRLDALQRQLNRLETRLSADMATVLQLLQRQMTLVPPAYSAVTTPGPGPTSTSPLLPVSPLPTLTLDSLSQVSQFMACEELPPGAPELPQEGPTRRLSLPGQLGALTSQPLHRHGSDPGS
CYP2D6, sequence (P10635 whole entry, canonical isoform): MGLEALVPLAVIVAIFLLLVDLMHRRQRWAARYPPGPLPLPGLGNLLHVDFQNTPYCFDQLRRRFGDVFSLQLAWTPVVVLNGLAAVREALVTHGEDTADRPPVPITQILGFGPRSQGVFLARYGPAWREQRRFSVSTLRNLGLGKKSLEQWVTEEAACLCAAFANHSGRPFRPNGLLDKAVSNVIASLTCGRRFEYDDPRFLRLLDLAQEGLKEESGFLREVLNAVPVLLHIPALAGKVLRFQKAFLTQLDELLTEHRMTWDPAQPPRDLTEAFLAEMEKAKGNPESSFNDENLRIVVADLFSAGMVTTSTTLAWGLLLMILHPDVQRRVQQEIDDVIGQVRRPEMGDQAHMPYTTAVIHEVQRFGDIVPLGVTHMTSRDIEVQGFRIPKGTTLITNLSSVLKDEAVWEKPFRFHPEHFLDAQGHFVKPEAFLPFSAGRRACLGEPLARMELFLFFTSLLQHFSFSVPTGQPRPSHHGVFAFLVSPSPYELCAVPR
CYP2C9, sequence (P11712 whole entry): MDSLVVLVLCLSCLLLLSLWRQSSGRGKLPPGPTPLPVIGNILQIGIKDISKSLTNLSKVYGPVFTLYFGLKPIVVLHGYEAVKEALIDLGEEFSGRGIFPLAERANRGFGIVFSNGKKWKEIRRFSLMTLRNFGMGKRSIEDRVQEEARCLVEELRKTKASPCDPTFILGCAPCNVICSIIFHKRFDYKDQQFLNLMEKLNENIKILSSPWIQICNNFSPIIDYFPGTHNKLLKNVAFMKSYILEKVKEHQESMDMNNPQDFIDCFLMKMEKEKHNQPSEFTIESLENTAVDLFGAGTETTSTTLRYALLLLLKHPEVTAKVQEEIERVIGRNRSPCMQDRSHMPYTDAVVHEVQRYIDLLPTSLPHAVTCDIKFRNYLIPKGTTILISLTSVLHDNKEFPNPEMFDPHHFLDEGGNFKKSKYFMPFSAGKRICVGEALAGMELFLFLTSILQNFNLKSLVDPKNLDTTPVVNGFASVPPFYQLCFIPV
CYP3A4, sequence (P08684 whole entry): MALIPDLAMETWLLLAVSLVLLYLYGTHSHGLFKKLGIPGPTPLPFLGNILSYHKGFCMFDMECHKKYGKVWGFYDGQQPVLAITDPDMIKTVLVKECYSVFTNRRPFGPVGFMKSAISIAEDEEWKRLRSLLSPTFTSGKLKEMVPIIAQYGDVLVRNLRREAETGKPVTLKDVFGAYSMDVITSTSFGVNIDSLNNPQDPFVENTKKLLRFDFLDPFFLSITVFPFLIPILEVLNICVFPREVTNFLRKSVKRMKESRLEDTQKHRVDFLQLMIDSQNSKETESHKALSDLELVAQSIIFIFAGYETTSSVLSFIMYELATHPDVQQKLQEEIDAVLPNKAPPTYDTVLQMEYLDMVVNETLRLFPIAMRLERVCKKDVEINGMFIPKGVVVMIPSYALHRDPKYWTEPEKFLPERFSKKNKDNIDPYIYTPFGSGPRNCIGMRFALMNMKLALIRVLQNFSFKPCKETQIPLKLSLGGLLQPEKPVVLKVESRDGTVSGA
T1 sequence (Q9H244 whole entry): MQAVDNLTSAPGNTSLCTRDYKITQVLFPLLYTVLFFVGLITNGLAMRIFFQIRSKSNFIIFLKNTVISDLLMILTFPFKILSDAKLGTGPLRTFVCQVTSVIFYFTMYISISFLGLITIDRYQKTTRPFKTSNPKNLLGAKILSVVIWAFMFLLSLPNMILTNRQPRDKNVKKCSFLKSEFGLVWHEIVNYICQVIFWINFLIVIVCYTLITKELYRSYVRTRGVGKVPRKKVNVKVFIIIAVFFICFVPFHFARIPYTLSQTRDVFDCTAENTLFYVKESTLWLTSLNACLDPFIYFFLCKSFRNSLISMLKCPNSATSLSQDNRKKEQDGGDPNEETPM

## CCCCCOC(=O)N1CCN(C(=O)[C@H](CCC(=O)O)NC(=O)c2cc(SCC(F)(F)F)nc(-c3ccccc3)n2)CC1
[1]
  fold change (FC): > 340
[2]
  Ki: 22 nM
[3]
  fold change (FC): > 340
[4]
  Activity: inactive

## CCCCCOC(=O)N1CCN(C(=O)[C@H](CCC(=O)O)NC(=O)c2cc(SCCO)nc(-c3ccccc3)n2)CC1
[1]
  fold change (FC): > 340
[2]
  Ki: 4.5 nM
[3]
  fold change (FC): > 340
[4]
  Activity: inactive

## CCCCCOC(=O)N1CCN(C(=O)[C@H](CCC(=O)O)NC(=O)c2nc(-c3ccccc3)cc(N3CCC(CN)CC3)n2)CC1
[5]
  inhibition at 0.5 h, 3 µM: < 25%
[6]
  Ratio IC50: 0.2
[1]
  fold change (FC): > 340
[7]
  inhibition at 0.5 h, 3 µM: < 25%
[2]
  Ki: 9.4 nM
[3]
  fold change (FC): > 340
[8]
  inhibition at 2 h, 10 µM: < 25%
[9]
  clearance: 16 mL/min/kg
[10]
  inhibition at 0.5 h, 3 µM: < 25%
[11]
  half-life: 12 min
[12]
  Ratio IC50: 1.2
[13]
  Stability: > 80%
[14]
  Stability: > 80%
[15]
  Vd: 0.28 L/kg
[16]
  inhibition at 0.5 h, 3 µM: < 25%
[17]
  bioavailability: 1%

## CCCCCOC(=O)N1CCN(C(=O)[C@H](CCC(=O)O)NC(=O)c2cc(SC3CCCC3)nc(-c3ccccc3)n2)CC1
[1]
  fold change (FC): > 340
[2]
  Ki: 17 nM
[3]
  fold change (FC): > 340
[4]
  Activity: inactive

## CCCCCOC(=O)N1CCN(C(=O)[C@H](CCC(=O)O)NC(=O)c2cc(N3CCC(CN)CC3)nc(-c3ccccc3)n2)CC1
[5]
  inhibition at 0.5 h, 3 µM: < 25%
[6]
  Ratio IC50: 0.1
[1]
  fold change (FC): > 340
[7]
  inhibition at 0.5 h, 3 µM: < 25%
[2]
  Ki: 3 nM
[3]
  fold change (FC): > 340
[8]
  inhibition at 2 h, 10 µM: < 25%
[9]
  clearance: 33 mL/min/kg
[10]
  inhibition at 0.5 h, 3 µM: < 25%
[11]
  half-life: 102 min
[12]
  Ratio IC50: 0.6
[13]
  Stability: > 80%
[14]
  Stability: > 80%
[15]
  Vd: 4.9 L/kg
[16]
  inhibition at 0.5 h, 3 µM: < 25%
[17]
  bioavailability: 1%

## CCCCCOC(=O)N1CCN(C(=O)[C@H](CCC(=O)O)NC(=O)c2cc(N3CCC(C(=O)NCC)CC3)nc(-c3ccccc3)n2)CC1
[5]
  inhibition at 0.5 h, 3 µM: < 25%
[6]
  Ratio IC50: 0.2
[1]
  fold change (FC): > 340
[7]
  inhibition at 0.5 h, 3 µM: < 25%
[2]
  Ki: 0.6 nM
[3]
  fold change (FC): > 340
[8]
  inhibition at 2 h, 10 µM: < 25%
[9]
  clearance: 8 mL/min/kg
[10]
  inhibition at 0.5 h, 3 µM: < 25%
[11]
  half-life: 18 min
[12]
  Ratio IC50: 1.5
[13]
  Stability: > 80%
[14]
  Stability: > 80%
[15]
  Vd: 0.2 L/kg
[16]
  inhibition at 0.5 h, 3 µM: < 25%
[17]
  bioavailability: 8%

## CCCCCOC(=O)N1CCN(C(=O)[C@H](CCC(=O)O)NC(=O)c2cc(N3CCC(COC)CC3)nc(-c3ccccc3)n2)CC1
[5]
  inhibition at 0.5 h, 3 µM: < 25%
[6]
  Ratio IC50: 0.4
[1]
  fold change (FC): > 340
[7]
  inhibition at 0.5 h, 3 µM: < 25%
[2]
  Ki: 8.4 nM
[3]
  fold change (FC): > 340
[8]
  inhibition at 2 h, 10 µM: < 25%
[9]
  clearance: 14 mL/min/kg
[10]
  inhibition at 0.5 h, 3 µM: < 25%
[11]
  half-life: 54 min
[12]
  Ratio IC50: 2.8
[13]
  Stability: > 80%
[14]
  Stability: > 80%
[15]
  Vd: 1.1 L/kg
[16]
  inhibition at 0.5 h, 3 µM: < 25%
[17]
  bioavailability: 61%

## CCCCCOC(=O)N1CCN(C(=O)[C@H](CCC(=O)O)NC(=O)c2cc(SC3CCCCC3)nc(-c3ccccc3)n2)CC1
[1]
  fold change (FC): > 340
[2]
  Ki: 70 nM
[3]
  fold change (FC): > 340
[4]
  Activity: inactive

## CCCCCOC(=O)N1CCN(C(=O)[C@H](CCC(=O)O)NC(=O)c2cc(N3CCC(CNC)CC3)nc(-c3ccccc3)n2)CC1
[5]
  inhibition at 0.5 h, 3 µM: < 25%
[6]
  Ratio IC50: 0.1
[1]
  fold change (FC): > 340
[7]
  inhibition at 0.5 h, 3 µM: < 25%
[2]
  Ki: 1.2 nM
[3]
  fold change (FC): > 340
[8]
  inhibition at 2 h, 10 µM: < 25%
[9]
  clearance: 31 mL/min/kg
[10]
  inhibition at 0.5 h, 3 µM: < 25%
[11]
  half-life: 42 min
[12]
  Ratio IC50: 0.7
[13]
  Stability: > 80%
[14]
  Stability: > 80%
[15]
  Vd: 2 L/kg
[16]
  inhibition at 0.5 h, 3 µM: < 25%
[17]
  bioavailability: 2%

## CCCCCOC(=O)N1CCN(C(=O)[C@H](CCC(=O)O)NC(=O)c2nc(-c3ccccc3)cc(N3CCC(COC)CC3)n2)CC1
[5]
  inhibition at 0.5 h, 3 µM: < 25%
[6]
  Ratio IC50: 1.4
[1]
  fold change (FC): > 340
[7]
  inhibition at 0.5 h, 3 µM: < 25%
[2]
  Ki: 12 nM
[3]
  fold change (FC): > 340
[8]
  inhibition at 2 h, 10 µM: < 25%
[9]
  clearance: 6 mL/min/kg
[10]
  inhibition at 0.5 h, 3 µM: < 25%
[11]
  half-life: 18 min
[12]
  Ratio IC50: 9.5
[13]
  Stability: > 80%
[14]
  Stability: > 80%
[15]
  Vd: 0.15 L/kg
[16]
  inhibition at 0.5 h, 3 µM: < 25%
[17]
  bioavailability: 6%

## CCCCCOC(=O)N1CCN(C(=O)[C@H](CCC(=O)O)NC(=O)c2cc(SC(C)(C)C)nc(-c3ccccc3)n2)CC1
[1]
  fold change (FC): > 340
[2]
  Ki: 42 nM
[3]
  fold change (FC): > 340
[4]
  Activity: inactive

## CCCCCOC(=O)N1CCN(C(=O)[C@H](CCC(=O)O)NC(=O)c2cc(N3CCC(CN4CCCC4)CC3)nc(-c3ccccc3)n2)CC1
[5]
  inhibition at 0.5 h, 3 µM: < 25%
[6]
  Ratio IC50: 0.1
[1]
  fold change (FC): > 340
[7]
  inhibition at 0.5 h, 3 µM: < 25%
[2]
  Ki: 0.4 nM
[3]
  fold change (FC): > 340
[8]
  inhibition at 2 h, 10 µM: < 25%
[9]
  clearance: 98 mL/min/kg
[10]
  inhibition at 0.5 h, 3 µM: < 25%
[11]
  half-life: 18 min
[12]
  Ratio IC50: 0.7
[13]
  Stability: > 80%
[14]
  Stability: > 80%
[15]
  Vd: 7.7 L/kg
[16]
  inhibition at 0.5 h, 3 µM: < 25%
[17]
  bioavailability: 1%
